Assay results reported in publication PMC6153967 (CNS Drugs, 2018).
Where “and” joins values, the source holds several entries; their conditions need not be identical. Equal entries are not always repeated. Where two headings read alike, the source gives them in different places.

What was measured:
[1] = tramiprosate phase III NA trial; cited from earlier work
[2] = cited from earlier work
[3] = biological target: Recombinant human Aβ42 peptide (Homo sapiens, UniProt P05067); test: IMS–MS anti-Aβ42 oligomer activity; format: biochemical; details: for Inhibition of Aβ42 oligomer formation (in words): 1000:1, 24 h in vitro
Summary of the method: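 Recombinant human Aβ42 was reconstituted in LC–MS-grade water as a 5 mg/ml stock and diluted to 22 pmol/µl final. Test compound in water was diluted to […] and 22,000 pmol/µl solutions for 100- and 1000-fold molar excess. Mixtures were incubated at room temperature for 0, 4 and 24 h. Samples were analysed by direct infusion on a traveling-wave IMS Q-TOF: positive sensitivity mode, m/z 500–4000, with drift times used to resolve monomer and oligomers.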

[4] = both phase III trials, subjects receiving active drug; cited from earlier work
[5] = ref Alzheon, data on file, cited from earlier work
[6] = format: in vivo, human; details: drug-naïve
Summary of the method: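 CSF came from 64 untreated patients with cognitive deficits (MMSE 15–30). Sampling: lumbar puncture at L3–L5, supine, atraumatic needle, 8–11 a.m. Spun 5 min at 2000 rpm at room temperature, aliquoted into polypropylene, stored at –80 °C. Samples were derivatized with EDC/TFEA for 30 min at room temperature and centrifuged. The supernatant went to LC–MS/MS. Identity was set by retention time and two transition ions against reference standard. LOQ 0.1 ng/ml; range 0.1–1000 ng/ml.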

[7] = Oral and intravenous pharmacokinetics in Sprague Dawley rats; format: in vivo; details: male, rat, plasma, 10 mg/kg; for Vd: intravenous 10 mg/kg
Summary of the method: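 Fasted male Sprague Dawley rats, n = 3 per group, received test compound in saline orally by gavage (30 mg/kg) or as an IV bolus (10 mg/kg). Serial blood was drawn at 0.25, 0.5, 1, 2, 4, 8 and 24 h into K2EDTA and centrifuged to plasma. Plasma was stored at –80 °C and assayed by LC–MS/MS. Parameters were calculated from mean concentration–time curves.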

[8] = Brain penetration after single oral dose in Sprague Dawley rats; format: in vivo, male Sprague Dawley rats; details: oral 30 mg/kg
Summary of the method: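 Fasted male Sprague Dawley rats received test compound in saline by oral gavage at 30 mg/kg. Terminal plasma, CSF and brain were taken at 1, 2, 6 and 24 h, three rats per time point. Brains were perfused to remove blood before processing. All matrices were assayed by LC–MS/MS. AUC ratios were derived from mean concentration–time curves.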

[9] = format: in vivo, human; details: tramiprosate 150 mg BID, week 78
Summary of the method: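 Retrospective lumbar CSF from six patients with AD in the phase III trial, sampled at week 78 of dosing. The metabolite was quantified by a validated LC–MS/MS method in a separate bioanalytical laboratory.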

Recombinant human Aβ42 peptide, sequence (P05067 672-713): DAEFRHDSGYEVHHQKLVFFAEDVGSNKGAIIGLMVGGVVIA

## NCCCS(=O)(=O)O [Tramiprosate, reference compound]
[1]
  Estimated mean concentration in the brain: ~ 130 nM
[2]
  Steady-state brain penetration: approximately 40%
[3]
  Inhibition of Aβ42 oligomer formation (in words): complete inhibition
[4]
  Cases of ARIA-E in brain MRI safety analyses: no cases

## CC(C)[C@H](N)C(=O)NCCCS(=O)(=O)O [ALZ-801]
[2]; PK/PD projections using 14C tramiprosate
  Improvement in brain penetration: ~ 30%
[5]; 1-month (28-day) rat study
  NOAEL: 2000 mg/kg
[5]; 6-month rat study
  NOAEL: 1500 mg/kg

## O=C(O)CCS(=O)(=O)O [3-SPA, 3-sulfopropanoic acid]
[6]; all patients
  Concentration of 3-SPA in CSF, median: 1.7 ng/ml and 10.8 nM
[6]; female
  Concentration of 3-SPA in CSF, median: 1.6 ng/ml and 10.4 nM
  Concentration of 3-SPA in CSF, minimum–maximum: 0.6–4.3 ng/ml and 4.2–27.7 nM
[6]; female (N 37)
  Concentration of 3-SPA in CSF, mean ± SD: 1.7 ± 0.7 ng/ml and 11.2 ± 4.4 nM
[6]; male
  Concentration of 3-SPA in CSF, median: 1.7 ng/ml and 11.1 nM
  Concentration of 3-SPA in CSF, minimum–maximum: 0.8–3.8 ng/ml and 5.5–24.7 nM
[6]; male (N 27)
  Concentration of 3-SPA in CSF, mean ± SD: 1.9 ± 0.6 ng/ml and 12.5 ± 4.1 nM
[7]
  clearance: 45 mL/min/kg
[7]; Vss
  Vd: 12.9 L/kg
[7]; Vz
  Vd: 43.6 L/kg
[5]; at 2000 mg/kg ALZ-801 NOAEL, 28-day rat study
  Sustained 3-SPA levels (plasma AUC): 180 millimolar (AUC in h × nM)
[3]
  Inhibition of Aβ42 oligomer formation (in words): Near complete prevention of formation of Aβ42 oligomers except for pentamers
[3]; 1000:1, after 4 h incubation
  Aβ42 oligomer species not inhibited: dimers, trimers, and pentamers
[3]; 1000:1, after 24 h incubation
  Aβ42 oligomer species not inhibited: pentamers
[8]
  Brain/plasma AUC ratio (brain penetration): 25.3%
[9]; human, CSF, oral, 150 mg BID, Minimum–maximum 3-SPA concentration in CSF
  concentration at 78 week: 112 to 232 nM
[9]
  Median 3-SPA concentration in CSF: 19.8 ng/ml and 128.6 nM
